H69AR growth 86K – blocks growth of human H69AR lung tumor cells; H69AR lung tumor viability, ATP luminescence, 72 h; active compounds read low; 85,000 tested, 6% active; viability, % at 10 µM;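 active means viability at or below 40%; inactive means viability above 40%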;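 further: multidrug resistant small cell line overexpressing MRP-1 efflux transporter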
Fibroblast inh – blocks proliferation of human lung fibroblasts; viability, % at 10 µM; LL 47 human lung fibroblast viability, ATP luminescence; active compounds read low; 85,000 tested, 1.1% active; AID 719;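 active means viability at or below 50% in the single dose screen; inactive means viability above 50%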;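 further: compound exposure lasted 72 h before the ATP readout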
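Test system: LL 47 human lung fibroblasts / Incubation: 72 h compound exposure at 37 °C after overnight plating / Technique: luminescent ATP detection, CellTiter-Glo / Compound dosing: 0.1% DMSO in all compound wells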
Ecoli WT expand – growth inhibitors of E. coli BW25113 wild type; OD600 absorbance; growth inhibition, % at 100 µM; 98,000 tested, 0.15% active; AID 710;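 active means growth inhibition above about 50% at one test dose, limit read from the data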;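 further: growth measured after 20 h incubation at 37 °C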
HUVEC inhibit – human endothelial cell proliferation inhibition; AID 648; HUVEC proliferation, CellTiter-Glo luminescence, 72 h; active compounds read low; 86,000 tested, 1.1% active; viability, % at 10 µM (by protocol);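 active means viability at or below 30%; inactive means viability above 30%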
Ecoli tolC – blocks growth of E. coli BW25113 tolC mutant. OD615. growth inhibition, % at 10 µM (by protocol). 65,000 tested, 2.2% active;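 active means growth inhibition at or above a cutoff equal to the mean over every tested compound plus 3 SD, cut at about 60% in these data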;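 further: growth measured after 20 h incubation at 37 °C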
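Test system: tolC-deleted E. coli BW25113; medium: LB with kanamycin 50 µg/mL; compound: single-point testing at 10 µM; incubation: 20 h compound exposure of bacteria at 37 °C; signal: OD at 615 nm; evaluation: growth inhibition in percent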
Jurkat tox 60K – reduces viability or proliferation of Jurkat cells | 56,000 tested, 1.2% active | inhibition, % at 4 µM | Jurkat E6.1 viability, ATP luminescence, 48 h;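 active means inhibition above the mean inhibition of all tested compounds plus 3 SD, cut at about 28% in these data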
Each line names hits and unclear results; the compound was inactive in the other large screens. Shown are actives, neighbours in structure and some others; about 6.4% of the full set was active somewhere.

CCOC(=O)C1=C(c2ccccc2)Nc2ncnn2C1c1cc(OC)ccc1OC (configuration not stated)	H69AR growth 86K 39.2
O=C(c1ccc(Cl)cc1)c1oc2ccccc2c1CS(=O)(=O)c1ccccc1	none (no result: H69AR growth 86K, Fibroblast inh, HUVEC inhibit, Ecoli tolC, Jurkat tox 60K)
COc1cccc(C2/C(=C(/O)c3ccc(C)cc3)C(=O)C(=O)N2Cc2ccco2)c1 (configuration not stated)	Ecoli tolC 77 (no result: Ecoli WT expand, Jurkat tox 60K)
COC(=O)COc1ccc(S(=O)(=O)Nc2ccc3c(c2)OCO3)cc1Cl	Fibroblast inh 44.2, HUVEC inhibit 2.3
CN1CCN(c2cc3c(c4c2[nH]c2ccccc24)C(=O)CC(C)(C)C3)CC1	H69AR growth 86K 0.9, Fibroblast inh 19, HUVEC inhibit 3.3
CCOc1cc(-c2noc(-c3ccncc3)n2)cc(Br)c1OC	H69AR growth 86K 20.3
CCN(CC)c1nc(N)nc(N(c2ccccc2)c2ccccc2)n1	none (no result: Ecoli tolC, Jurkat tox 60K)
COc1cccc(N2CCN(CC(=O)Nc3nc4c(s3)CC(C)CC4)CC2)c1 (configuration not stated)	Ecoli tolC 95.3
COc1cc2c(cc1NC(=S)Nc1cccc(C(F)(F)F)c1)oc1ccccc12	H69AR growth 86K 30.2 (no result: Ecoli tolC, Jurkat tox 60K)
OC(COC(c1ccc(Cl)cc1)c1ccc(Cl)cc1)CN1CCCC1 (configuration not stated)	H69AR growth 86K 25 (no result: Ecoli tolC, Jurkat tox 60K)
COC(=O)/C(=C\Nc1ccc(Cl)cc1Cl)NC(=O)c1ccc(Cl)cc1Cl	H69AR growth 86K 21.2, HUVEC inhibit 27.4 (no result: Ecoli tolC, Jurkat tox 60K)
O=C(CN1CCOc2ccccc21)NC1CCCCCCC1	none (no result: Ecoli WT expand)
O=S(=O)(c1ccc(N2CCCC2c2nc3ccccc3s2)nc1)N1CCOCC1 (configuration not stated)	H69AR growth 86K 22.6
c1ccc2c(c1)nc(-c1ccncc1)n1nnnc21	none
Cc1cc(C(=O)Nc2ccccc2)oc1C	none (no result: Ecoli tolC, Jurkat tox 60K)
Cc1cc(C)cc(OCc2nnc(SCC(=O)OC(C)C)o2)c1	none (no result: Ecoli tolC, Jurkat tox 60K)
CCOC(=O)Cc1nnc2c(Nc3ccc(Cl)cc3)nc3nonc3n12	H69AR growth 86K 14.1, Ecoli tolC 100.0
CCn1ncc(C2=NOC(C(=O)Nc3cccc(C(C)=O)c3)C2)c1C (configuration not stated)	none
Cc1cc(C)n(-c2nc(SCC(=O)NCC3CCCO3)c3c4c(sc3n2)CCCC4)n1 (configuration not stated)	none (no result: Ecoli WT expand)
Cc1nc(NC(=O)COC(=O)CCS(=O)(=O)c2ccccc2Cl)c(Cl)cc1Cl	none (no result: Ecoli tolC, Jurkat tox 60K)
CCOc1ccc(C2C=C(c3ccccc3)Nc3nnnn32)cc1 (configuration not stated)	H69AR growth 86K 32.8
COc1ccc(-c2c3c(=O)n(C)c(=O)n(C)c3cn2-c2cc(OC)ccc2OC)cc1	none (no result: Ecoli tolC)
COC(=O)c1cccc(NS(=O)(=O)c2ccc(OC)c(OC)c2)c1C	none (no result: Ecoli tolC, Jurkat tox 60K)
CCOc1ccc(S(=O)(=O)N2CCc3ccccc3C2)cc1	none
CCOC(=O)C1CCN(C(c2cccnc2)c2c(NC(=O)c3ccco3)sc(C)c2C)CC1 (configuration not stated)	Ecoli tolC 77, Jurkat tox 60K 34
c1ccc(-c2oc3ncnc(NCCCN4CCOCC4)c3c2-c2ccccc2)cc1	H69AR growth 86K 3.1
COc1ccc(-n2nc(C(=O)NCc3ccco3)c3c4ccccc4n(C)c3c2=O)cc1Cl	H69AR growth 86K 25, Fibroblast inh 34
Cc1cc(=O)[nH]c2c1c(C)nn2C1CCOC(C)(C)C1 (configuration not stated)	none (no result: Ecoli tolC, Jurkat tox 60K)
Cc1sc(NC(=O)c2ccco2)c(C(c2cccnc2)N2CCN(c3ccc(F)cc3)CC2)c1C (configuration not stated)	Jurkat tox 60K 35
CCC(c1nnnn1CCc1ccccc1)N(Cc1ccco1)Cc1cc2cccc(C)c2[nH]c1=O (configuration not stated)	none
C=CCn1c(=O)[nH]c2cc(C(=O)N3CCN(c4cccc(Cl)c4)CC3)ccc2c1=O	none (no result: H69AR growth 86K, Fibroblast inh, HUVEC inhibit, Jurkat tox 60K)
CCOc1ccc2[nH]c(=O)c(CN(Cc3ccco3)Cc3nnnn3Cc3ccccc3)cc2c1	H69AR growth 86K 38
CCOC(=O)C1=C(C)OC(N)=C(C#N)C1c1cc(OC)c2c(c1)OCO2 (configuration not stated)	none
CCOCCCNC(=O)COc1ccc(OC)cc1	none (no result: Ecoli tolC, Jurkat tox 60K)
Cc1ccc(C(=O)Nc2sc3c(c2C#N)CCCCC3)cc1C	none (no result: Ecoli WT expand, Ecoli tolC, Jurkat tox 60K)
Cc1[nH]c2ccccc2c1NC(=O)CN1CCN(c2cccc(C(F)(F)F)c2)CC1	Ecoli tolC 75
CCN1CCCC1CNC(=O)c1nn(-c2ccc(C)cc2)c(=O)c2c1c1ccccc1n2C (configuration not stated)	Fibroblast inh 46, HUVEC inhibit 25 (no result: Ecoli WT expand)
CCOC(=O)C1=C(C)N=C2SC(CC)C(=O)N2C1c1ccc(OC(C)=O)c(OCC)c1 (configuration not stated)	none (no result: H69AR growth 86K, Fibroblast inh, Ecoli WT expand, HUVEC inhibit, Jurkat tox 60K)
CN(c1cccc(NC(=O)Nc2cccc(Cl)c2)c1)S(C)(=O)=O	Ecoli tolC 61.3
Cc1cc(Nc2ccc(Br)cc2F)n2nc(C)nc2n1	none

Source: PubChem BioAssay (several laboratories)
